Screening data (PubChem)
Arbovirus inh = arbovirus infection inhibition. actives 0.37% (n = 200,000). inhibition, % at 10 µM. arbovirus infection cell-based antiviral screen; in the data active = inhibition above about 30%
PKD1 inh = blocks activity of human protein kinase D1 | Q15139 | PKD1 kinase fluorescence polarization assay | inhibition, % (test concentration not listed) | actives 0.056% (n = 200,000)
Target sequence (Q15139 whole entry, looked up): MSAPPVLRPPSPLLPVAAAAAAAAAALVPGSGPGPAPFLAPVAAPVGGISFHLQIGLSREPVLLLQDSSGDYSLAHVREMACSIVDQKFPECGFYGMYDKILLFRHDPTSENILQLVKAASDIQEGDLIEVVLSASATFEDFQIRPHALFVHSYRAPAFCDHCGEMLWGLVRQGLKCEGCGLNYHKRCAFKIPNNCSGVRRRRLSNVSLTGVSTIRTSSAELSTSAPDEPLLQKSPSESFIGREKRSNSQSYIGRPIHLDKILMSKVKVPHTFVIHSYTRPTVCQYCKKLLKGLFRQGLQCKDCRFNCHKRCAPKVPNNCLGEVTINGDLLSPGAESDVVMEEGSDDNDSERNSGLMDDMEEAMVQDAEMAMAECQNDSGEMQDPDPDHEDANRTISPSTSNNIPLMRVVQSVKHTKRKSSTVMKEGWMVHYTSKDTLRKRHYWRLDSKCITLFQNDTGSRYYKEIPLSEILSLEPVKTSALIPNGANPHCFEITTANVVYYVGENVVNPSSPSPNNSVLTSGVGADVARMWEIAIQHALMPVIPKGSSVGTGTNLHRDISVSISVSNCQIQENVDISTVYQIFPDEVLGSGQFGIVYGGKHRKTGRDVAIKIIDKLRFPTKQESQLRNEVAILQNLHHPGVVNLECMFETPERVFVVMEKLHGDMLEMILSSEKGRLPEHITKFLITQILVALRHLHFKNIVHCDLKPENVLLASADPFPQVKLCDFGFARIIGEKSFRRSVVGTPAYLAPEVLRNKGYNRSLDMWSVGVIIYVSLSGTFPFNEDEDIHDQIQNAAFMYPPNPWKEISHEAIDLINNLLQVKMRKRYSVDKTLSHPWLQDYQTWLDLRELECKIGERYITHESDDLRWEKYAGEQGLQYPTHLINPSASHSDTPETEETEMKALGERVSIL
CHOP inh = inhibitors of CHOP induction in ER stress response; CHO-K1 CHOP-promoter luciferase, tunicamycin-induced, 15-18 h; inhibition, % at 10 µM; actives 3.8% (n = 220,000);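 active = compounds that reduced the stress-induced luciferase reporter signal by more than about 70% of percent inhibition, limit read from the data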
Wee1 degr inh = blocks degradation of human Wee1 kinase; HeLa Luc-Wee1K328M stability, luciferase luminescence; 100% = proteasome inhibitor MG132 effect; P30291; reporter increase, % at 5 µM; actives 1.2% (n = 220,000); AID 1321;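 active = activation above the mean of all tested compounds plus 3 SD, set per screening run, cut at about 8.8% in these data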;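 note: cells exposed to compound for 20 h before luminescence read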
Rad51 HR inh = blocks human Rad51 in homologous recombination; Q06609; inhibition, % at 10 µM; hRad51 DNA strand exchange, fluorescence dequenching; actives 0.085% (n = 200,000);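 active = inhibition above 40% at the single screening dose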
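material = hRad51 filaments on single-stranded DNA | reagent = Donor/quencher-labelled 47-bp dsDNA substrate | compound = 10 µM final, single point | schedule = strand-exchange reaction 15 min at room temperature | measured by = fluorescein emission 520 nm, excitation 485 nm | read-out basis = % inhibition versus plate control and blank means | benchmarks = plate controls and plate blanks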
Lmaj promast = Leishmania major promastigote growth inhibition; Leishmania major promastigotes, resazurin fluorescence viability; inhibition, % at 10 µM; actives 9% (n = 200,000);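 note: promastigotes grown with compound for 44 hours at 28 °C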
Each line names hits and unclear results; the compound was inactive in the other large screens. In the library only some 12% were active in any assay of this set; here they are far more common. Cut-off read from the data, not from the text of the source, unless noted: active = inhibition above about 50%; inactive = the rest.

COc1ccc(-n2nc([N+](=O)[O-])c(=NCCc3cccc(C)c3)n2O)cc1	Lmaj promast 81
COc1cc(CNCCc2ccc(F)cc2)ccc1OCc1ccc(Cl)nc1	Lmaj promast 100
Cc1c(CN2CCCC(CO)(Cc3cccc(Cl)c3)C2)cnn1C (stereo not drawn)	Lmaj promast 61
CCOC(=O)C1=NN(C(=O)c2ccc(OC)cc2)C(O)(c2ccc(Cl)cc2)C1 (stereo not drawn)	none
CN1CCN(C(=O)c2ccc(CSc3ccc(Cl)cc3)cc2)CC1	Lmaj promast 100
O=C1c2cccc3c(N4CCCCC4)ccc(c23)C(=O)N1c1cccc(O)c1	CHOP inh 72
Cc1ccc(CN2C3CCCC2CC(NC(=O)c2ccc(C)cc2)C3)cc1 (stereo not drawn)	Lmaj promast 81
CC(=O)OC1CC[C@@]2(C)C(CCC3C2CC(=O)[C@@]2(C)C3CC3CC(C)=CC(=O)C32)C1 (stereo partly drawn)	none (no result: Arbovirus inh, PKD1 inh, Lmaj promast)
CSc1ccc(CN(C)Cc2nc3ccccc3c(=O)[nH]2)cc1	none (no result: Arbovirus inh, PKD1 inh, Lmaj promast)
CC(=O)OC1COC(N2CCc3cc(Br)c([N+](=O)[O-])cc32)C(OC(C)=O)C1OC(C)=O (stereo not drawn)	CHOP inh 89
Cc1cccc(Nc2c(F)c(F)c(F)c(F)c2C(=O)O)c1	none
O=C(NCC(=O)N(c1cccnc1)C(C(=O)NC1CCCC1)c1ccc(F)cc1)c1ccco1 (stereo not drawn)	none
O=c1c(S(=O)(=O)c2ccc(Cl)cc2)cn(Cc2ccccc2)c2ccc(F)cc12	Lmaj promast 91
CCOC(=O)CNc1nc(Cl)nc(Nc2ccc(C)cc2)n1	CHOP inh 70.0 (no result: Arbovirus inh, PKD1 inh, Rad51 HR inh, Lmaj promast)
CN(CC1CCOCC1)C(=O)CC1C(=O)NCCN1CC1CCCCC1 (stereo not drawn)	none
CCN(CC)S(=O)(=O)c1ccc(N2CCOCC2)c(NC(=O)c2ccccc2)c1	none (no result: Rad51 HR inh)
Cc1cccc(C)c1Nc1nc2ccccc2o1	Arbovirus inh 46
CCOC(=O)c1nnc(-c2ccc(C)cc2)nc1Sc1ccc(Cl)cc1	Lmaj promast 54
Cc1c(C(=O)NCCSCc2cccc(C(F)(F)F)c2)cnn1-c1ccc(Cl)cc1	none (no result: Arbovirus inh, PKD1 inh, Lmaj promast)
S=C(NCc1ccccc1)NCc1ccc2c(c1)OCO2	Wee1 degr inh 8.9
O=C(O)c1ccc(N/N=C/C2=C(N3CCOCC3)C(=C\c3ccccc3)/CC2)cc1	none (no result: Arbovirus inh, PKD1 inh, Lmaj promast)
C=CCc1c(C)nc(-c2ccccc2)nc1N/N=C/c1ccncc1	Lmaj promast 67.7
COc1ccc(C(=O)NC(=S)Nc2ccc(CN3CCOCC3)cc2)cc1OC	none (no result: Arbovirus inh, PKD1 inh, Lmaj promast)
COc1ccc(-c2nnc(SCC(=O)Nc3ccc(C)cc3)n2C)cc1	Wee1 degr inh 9.8
OC(CSc1ccccc1Cl)CN1CCN(c2ccccc2F)CC1 (stereo not drawn)	Lmaj promast 64
O=C(NNc1cc(Br)c(O)c(Br)c1)c1ccccc1	Lmaj promast 88 (no result: Rad51 HR inh)
COc1ccc(C(C(=O)NC2CCCC2)N(Cc2ccccc2)C(=O)CNC(=O)c2ccco2)cc1 (stereo not drawn)	Lmaj promast 67
O=C(Nc1ccc([N+](=O)[O-])cc1Cl)c1cc(Cl)ccc1O	none (no result: Arbovirus inh, PKD1 inh, Wee1 degr inh, Rad51 HR inh, Lmaj promast)
COc1ccc(N2CCN(C(CNC(=O)c3cccc(Cl)c3)c3cccnc3)CC2)cc1 (stereo not drawn)	Lmaj promast 96.2
OCC1(Cc2ccccc2)CCN(Cc2ccc(C(F)(F)F)cc2)CC1	Lmaj promast 81
COc1ccc(NC(=S)N(CCCN2CCCCCC2)Cc2cccs2)cc1	Lmaj promast 97
Nc1nc(-c2ccc3c(c2)NC(=O)CO3)cs1	none (no result: Rad51 HR inh)
Cc1cccc(NC2=CC(=O)CC(C)(C)C2)c1C	none
CCC1(CC)NC(=O)N(CC(=O)OCC(=O)Nc2ccc(F)c(F)c2F)C1=O	none (no result: Rad51 HR inh)
COc1ccccc1N1CCN(C(=O)CCCn2nc(C)c([N+](=O)[O-])c2C)CC1	none
COc1cc2[nH]c3c(=O)n4c(nc3c2cc1OC)SCCC4	none (no result: Rad51 HR inh)
COc1cc(/C=c2\sc3nc(-c4ccncc4)nn3c2=O)ccc1OC(C)=O	CHOP inh 106.6 (no result: Rad51 HR inh)
Cc1c(CN2CCC(CO)(Cc3cccc(C(F)(F)F)c3)CC2)c2ccccc2n1C	Lmaj promast 87 (no result: Rad51 HR inh)
COc1ccccc1N1CCN(C(=S)Nc2ccc3nc(N4CCOCC4)cc(C)c3c2)CC1	Lmaj promast 53
CC1CC(C)CN(C(=O)/C(=C\c2ccccc2)c2ccccc2)C1 (stereo not drawn)	Lmaj promast 96
CCOC(=O)C1(CCc2ccccc2)CCN(Cc2c(O)cccc2OC)CC1	CHOP inh 73, Lmaj promast 91
CN1CCN(c2ccccc2NC(=O)c2ccc(Br)o2)CC1	none (no result: Rad51 HR inh)
Cc1ccc(C(NC(=O)C(C)C)c2cc([N+](=O)[O-])c3cccnc3c2O)cc1 (stereo not drawn)	none
O=C(Nc1ccc(C(=O)Oc2ccccc2)c(O)c1)c1ccco1	Lmaj promast 55
COc1cc(S(=O)(=O)NC2CCCCC2)c(C)cc1C	none (no result: Rad51 HR inh)
Cc1c(Cl)cccc1NC(=O)[C@@H](NC(=O)c1ccccc1Cl)C(C)C	Lmaj promast 73.3
CCCC(=O)Nc1ccc(Cl)c(NC(=O)c2cccc(OC)c2)c1	none
COc1ccc(/C=c2\s/c(=C(/C#N)C(=O)NCc3ccco3)n(-c3ccccc3)c2=O)cc1	Lmaj promast 62
CCCCCCCc1c(O)nc(SCC(=O)O)[nH]c1=O	none (no result: Arbovirus inh, PKD1 inh, Lmaj promast)
COCCN(CC(=O)NC1CCCCC1)C(=O)/C=C/C(=O)c1ccc(OC)cc1O	CHOP inh 108 (no result: Rad51 HR inh)
COc1cc(CN2CCN(c3cc(C)ccc3C)CC2)cc([N+](=O)[O-])c1O	none (no result: Arbovirus inh, CHOP inh)
Cc1ccc(C(=O)C(C)OC(=O)c2ccccc2[N+](=O)[O-])cc1 (stereo not drawn)	none
O=[N+]([O-])/C=C/c1c(OCc2ccccc2)ccc2ccccc12	CHOP inh 110, Lmaj promast 100
COc1cc2c(cc1OC)C(c1cccs1)N(C(=O)c1cccc(S(=O)(=O)N(C)C)c1)CC2 (stereo not drawn)	none (no result: Arbovirus inh, PKD1 inh, Lmaj promast)
CCn1c(=O)c(=O)[nH]c2cc(C(=O)N3CCN(Cc4ccc5c(c4)OCO5)CC3)ccc21	none
CCC(Sc1nc2ccccc2s1)C(=O)Nc1cc(C)on1 (stereo not drawn)	Lmaj promast 67
CCCCNC(=S)N(C)/N=C/c1ccccc1F	CHOP inh 77.2
CC(C)Oc1ccc(C(=O)NC(Cc2c[nH]c3ccccc23)C(=O)NN)cc1 (stereo not drawn)	none (no result: Arbovirus inh, PKD1 inh, Lmaj promast)
O=C(O)CC/C(=N\Nc1ccc([N+](=O)[O-])cc1S(=O)(=O)N1CCOCC1)c1cccs1	none (no result: Arbovirus inh, PKD1 inh, Lmaj promast)
Cc1nc2c(c3c1[nH]c1ccccc13)C(O)CC(C)(C)C2 (stereo not drawn)	Arbovirus inh 54
CC(C)(C)NC(=O)CSc1nnc(NC(=O)c2ccccc2Cl)s1	none
COc1ccc(-c2cn(-c3ccc(C)cc3C)c(=O)[nH]2)cc1OC	none
O=[N+]([O-])c1cccc(P(=O)(O)c2cccc([N+](=O)[O-])c2)c1	Wee1 degr inh 25 (no result: Arbovirus inh, PKD1 inh, Lmaj promast)
O=C(c1cccnc1)N1CCC(Oc2ccc(C(=O)N3CCCC(O)C3)cc2)CC1 (stereo not drawn)	none (no result: Rad51 HR inh)
Cc1ccc(-c2cn3cccc(C)c3n2)cc1	Wee1 degr inh 9.8
Cc1cccc(OCCC(=O)NCC(=O)Nc2cccc(C)c2C)c1	Lmaj promast 60.9
COc1ccc(CN(C(=O)/C=C/C(=O)c2ccc(OC)cc2O)C(C(=O)NC2CCCCC2)c2ccncc2)cc1 (stereo not drawn)	Lmaj promast 78
COC(=O)C1=C(C)N(Cc2ccco2)C(=O)/C1=C\c1ccc([N+](=O)[O-])cc1	Lmaj promast 99
